Shown are actives, neighbours in structure and some others; about 12% of the full set was active somewhere.
WT yeast gro inh – growth inhibition of WT yeast, mitochondrial fusion screen; inhibition, % at 10 µM; AID 1362; actives 2.1% (n = 190,000); mitochondrial fusion phenotypic screen, WT strain; in the data active means inhibition above about 58%; tested in S. cerevisiae
ABCG2 block – inhibitors of human ABCG2 transporter, ABCB1 counter-screen; actives 0.1% (n = 190,000); AID 1325; IgMXP3 cells, JC-1 efflux, flow cytometry; inhibition, % at 6.6 µM;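 active means inhibition above 80%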;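 further: 0% = DMSO and 100% = nicardipine control wells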
Target sequence (Q9UNQ0 whole entry, looked up): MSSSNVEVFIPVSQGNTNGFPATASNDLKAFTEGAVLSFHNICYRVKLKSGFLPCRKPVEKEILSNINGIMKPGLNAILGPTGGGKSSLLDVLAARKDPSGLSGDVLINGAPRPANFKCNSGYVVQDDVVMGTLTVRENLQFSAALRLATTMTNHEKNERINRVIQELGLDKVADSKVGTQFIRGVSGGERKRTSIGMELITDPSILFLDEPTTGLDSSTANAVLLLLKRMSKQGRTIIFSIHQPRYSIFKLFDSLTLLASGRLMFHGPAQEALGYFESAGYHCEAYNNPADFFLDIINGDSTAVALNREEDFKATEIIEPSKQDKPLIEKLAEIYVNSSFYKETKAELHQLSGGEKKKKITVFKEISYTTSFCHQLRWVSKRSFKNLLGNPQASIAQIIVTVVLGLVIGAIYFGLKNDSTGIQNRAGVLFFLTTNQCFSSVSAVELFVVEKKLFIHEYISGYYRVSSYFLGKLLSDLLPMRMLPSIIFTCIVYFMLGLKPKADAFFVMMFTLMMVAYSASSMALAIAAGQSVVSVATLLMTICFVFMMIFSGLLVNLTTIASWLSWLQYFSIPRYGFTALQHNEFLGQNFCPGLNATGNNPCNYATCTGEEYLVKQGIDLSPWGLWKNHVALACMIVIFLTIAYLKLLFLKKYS
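System: two drug-resistant human cell lines, ABCG2 and ABCB1; controls: nicardipine high and DMSO low controls; times: 10 min exposure at 25 °C with rotation, no wash; detection: flow cytometry of retained JC-1 fluorescence; read-out basis: percent efflux inhibition, scaled nicardipine 100% to DMSO 0%; doses: one concentration, 6.6 µM final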
RAM network inh – blocks the yeast RAM network; S. cerevisiae dse1pr::URA3 reporter, 5-FOA growth OD615, 2 d; analog-sensitive cbk1-as2 kinase mutant strain; inhibition, % at 50 µM; actives 1.8% (n = 190,000); AID 868;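 active means inhibition above a set limit, 3 SD over mean compound inhibition, cut at about 8.4% in these data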;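 further: 0% = DMSO-only wells with no growth and 100% = 10 µM 1-NA-PP1 full growth; inhibition rescues growth on 5-FOA so higher OD means more RAM inhibition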
ABCB1 block – human ABCB1 inhibition, ABCG2 as counter-screen. CCRF-Adr cells, JC-1 efflux, flow cytometry. inhibition, % at 6.6 µM. actives 0.067% (n = 190,000). AID 1326; in the data active means inhibition above about 40%;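 further: 0% = vehicle and 100% = reference inhibitor; higher value means more JC-1 retained so stronger ABCB1 efflux block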
L major viab – reduces viability of Leishmania major promastigotes. actives 9% (n = 200,000). inhibition, % at 10 µM. resazurin fluorescence viability. AID 1063; in the data active means inhibition above about 50%;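 further: promastigotes grown with compound for 44 hours at 28 °C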
Starred values were filed as active, the others as inactive.

Results for Nc1cc[n+](CC(=O)c2ccc3c(c2)OCCO3)cc1 ?
WT yeast gro inh: 35.9; ABCG2 block: -9.4; RAM network inh: -0.1; ABCB1 block: -0.3; L major viab: 77.8*

How did O=C(Cn1nnc(-c2ccc(S(=O)(=O)N3CCCC3)cc2)n1)Nc1ccccc1-n1cccc1 do in these assays?
WT yeast gro inh: -9.1; ABCG2 block: 2.0; RAM network inh: 1.6; ABCB1 block: 1.6; L major viab: 95.5*

How did c1ccc2c(-c3cc(C4CCNCC4)[nH]n3)cccc2c1 do in these assays?
WT yeast gro inh: 6.7; ABCG2 block: 3.5; RAM network inh: 2.5; ABCB1 block: 1.3; L major viab: 35.6

How did CCOc1ccc(C(=O)c2ccncc2)cc1 do in these assays?
WT yeast gro inh: -0.5; ABCG2 block: 1.6; RAM network inh: 0.7; ABCB1 block: 0.3; L major viab: -6.2

How did O=C(NCc1ccccn1)c1ccc(-c2ccccc2)cc1 do in these assays?
WT yeast gro inh: -10.9; ABCG2 block: 0.4; RAM network inh: 0.0; ABCB1 block: 0.1; L major viab: -3.4

Results for O=C(c1ccccc1)c1ccc(OCCOCCN2CCN(Cc3ccccc3)CC2)cc1 ?
WT yeast gro inh: 28.5; ABCG2 block: 8.3; RAM network inh: -1.2; ABCB1 block: 1.6; L major viab: 56.1*

Results for CN(C(=O)Nc1ccc(Cl)c(Cl)c1)c1ccccc1C(=O)O ?
WT yeast gro inh: 71.7*; ABCG2 block: 2.0; RAM network inh: 0.0; ABCB1 block: 1.0; L major viab: -5.0

Results for CC1CC1C(=O)OCC(=O)Nc1cccc([N+](=O)[O-])c1 (stereo not drawn) ?
WT yeast gro inh: -3.9; ABCG2 block: 7.4; RAM network inh: 0.9; ABCB1 block: 0.5; L major viab: -10.5

How did CCOC(=O)c1c(NC(=O)C2CCN(S(=O)(=O)c3cccs3)CC2)sc(C)c1C do in these assays?
WT yeast gro inh: 74.5*; ABCG2 block: 4.6; RAM network inh: 2.1; ABCB1 block: 1.2; L major viab: 0.8

How did O=S(=O)(c1ccc2ccccc2c1)N1CCN(C2Cc3ccccc3C2)CC1 do in these assays?
WT yeast gro inh: -5.7; ABCG2 block: 19.2; RAM network inh: 0.0; ABCB1 block: 1.4; L major viab: 85.9*

Results for O=C(c1ccc2c(c1)OCCO2)N1CCN(Cc2ccccc2)CC1 ?
WT yeast gro inh: 17.7; ABCG2 block: 2.7; RAM network inh: -0.3; ABCB1 block: 0.6; L major viab: -4.4

Results for N=C1c2ccccc2CN1NC(=O)c1cccc(S(=O)(=O)N2CCCC2)c1 ?
WT yeast gro inh: 3.8; ABCG2 block: 0.2; RAM network inh: 2.2; ABCB1 block: -0.2; L major viab: -4.0

What do the screens show for `CC(Sc1ncc(C(F)(F)F)cc1Cl)C(=O)NCC1CCCO1` (stereo not drawn)?
WT yeast gro inh: 14.9; ABCG2 block: -0.7; RAM network inh: 1.1; ABCB1 block: -0.8; L major viab: 5.4

How did COc1ccc(OC)c(NC(=O)CN2C(=O)NC3(CCOc4ccccc43)C2=O)c1 (stereo not drawn) do in these assays?
WT yeast gro inh: 16.4; ABCG2 block: 12.0; RAM network inh: 0.3; ABCB1 block: 1.1; L major viab: 11.6

What do the screens show for `CS(=O)(=O)N(CC(=O)Nc1ccccc1C(=O)N1CCCC1)c1ccc2c(c1)OCO2`?
WT yeast gro inh: 4.8; ABCG2 block: 4.8; RAM network inh: -0.2; ABCB1 block: 1.2; L major viab: -4.8

How did c1ccc(CC2CCN(c3nnnn3-c3ccccc3)CC2)cc1 do in these assays?
WT yeast gro inh: 61.5*; ABCG2 block: 8.3; RAM network inh: 6.1; ABCB1 block: 1.4; L major viab: 10.0

Results for CN(C(=O)c1ccco1)c1nc2c(s1)CCCC2 ?
WT yeast gro inh: 4.7; ABCG2 block: 0.5; RAM network inh: -0.2; ABCB1 block: 0.1; L major viab: -3.2

How did Cc1ccc(-n2c(CNC(=O)c3cccs3)nnc2SCC(=O)NO)cc1 do in these assays?
WT yeast gro inh: -10.3; ABCG2 block: 4.9; RAM network inh: 0.4; ABCB1 block: 1.4; L major viab: 0.9

How did Cc1ccc(Cl)c(OC(=O)c2nn(C(C)C)c(=O)c3ccccc23)c1 do in these assays?
WT yeast gro inh: 7.3; ABCG2 block: 1.3; RAM network inh: 10.2*; ABCB1 block: 0.7; L major viab: -1.6

How did CCOC(=O)c1oc2ccc(S(=O)(=O)n3nc(-c4cc(OC)c(OC)c(OC)c4)cc3N)cc2c1C do in these assays?
WT yeast gro inh: -3.0; ABCG2 block: 0.2; RAM network inh: 2.6; ABCB1 block: 1.3; L major viab: 64.1*

What do the screens show for `O=S(=O)(c1ccc(Br)cc1)c1cnc2ccccc2n1`?
WT yeast gro inh: -3.4; ABCG2 block: 14.2; RAM network inh: 8.4; ABCB1 block: 1.1; L major viab: 84.4*
